Active and inactive are the calls of the source. The calls are words filed in the database; no cut-off is given here.

For orientation: EC50 means the concentration needed to bring the measured effect to its halfway point. By IC50 is commonly meant the concentration at which inhibition is half-maximal. Low readings indicate inhibition by little substance, high ones a need for much substance. In general, inhibition refers to the drop in the measured response relative to a control, in per cent. A higher inhibition goes with a strong effect.

For series [1], the system named is Oocyte. Briefly: Modulation of rat alpha1beta2gamma2L GABAA receptor expressed in Xenopus laevis oocytes assessed as […] at 10 uM by electrophysiology assay relative to GABA. Format: cell-based. An outline of the steps: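 Rat α1β2γ2L receptors in Xenopus oocytes, two-electrode voltage clamp at −70 mV. Current gated directly by 10 μM compound without GABA, expressed as the ratio to the current from 2 μM GABA. At least four oocytes. Mean ± SEM.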

The subject of series [2] is Oocyte. Briefly: Modulation of rat alpha1beta2gamma2L GABAA receptor expressed in Xenopus laevis oocytes assessed as potentiation of GABA-induced chloride currents at 1 uM by electrophysiology assay relative to control. Format: cell-based.
For series [3], the system named is Xenopus laevis. Briefly: Anesthetic effect on Xenopus laevis tadpole assessed as loss of swimming reflex. Format: functional, organism-based. An outline of the steps:
(§1)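 Xenopus laevis tadpoles, N = 10 or more per concentration, at five or more concentrations from 0.01 μM to 30 μM. Loss of righting reflex (LRR) and loss of swimming reflex (LSR) were scored. EC50 and nHill were taken from concentration–response curves. Recovery was checked after an overnight period. Mean ± SEM.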

Series [4] deals with Oocyte. Briefly: Modulation of rat alpha1beta2gamma2L GABAA receptor expressed in Xenopus laevis oocytes assessed as potentiation of GABA-induced chloride currents at 0.1 uM by electrophysiology assay relative to control. Format: cell-based.
In series [5] the test system is Oocyte. The series is described as follows: Modulation of rat alpha1beta2gamma2L GABAA receptor expressed in Xenopus laevis oocytes assessed as potentiation of GABA-induced chloride currents at 10 uM by electrophysiology assay relative to control. Format: cell-based.
In series [6] the test system is Xenopus laevis. Briefly: Anesthetic effect on Xenopus laevis tadpole assessed as loss of righting reflex. Format: functional, organism-based. An outline of the steps: as §1
Series [7] can be described thus: Displacement of [35S]TBPS from GABAA receptor picrotoxin binding site in rat brain membranes. Format: cell membranes. (In general: In a radioligand displacement assay an active substance lowers the binding of a labelled ligand.)
Series [8] has as its system Oocyte. The series is described as follows: Modulation of GABAA receptor alpha1(Q241L)beta2gamma2L mutant expressed in Xenopus laevis oocytes assessed as potentiation of GABA-induced chloride currents at 1 uM by electrophysiology assay. Format: cell-based. An outline of the steps:
(§2)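 Oocytes were coinjected with α1(Q241L) cRNA plus wild-type β2 and γ2L cRNA. Recording was by two-electrode voltage clamp at −70 mV, 2–5 days after injection. Responses to a sequence of compound applications were normalised, 4 oocytes per receptor type.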

For series [9], the system named is Oocyte. The series is described as follows: Modulation of rat alpha1beta2gamma2L GABAA receptor expressed in Xenopus laevis oocytes assessed as potentiation of GABA-induced chloride currents at 0.5 uM by electrophysiology assay relative to control. Format: cell-based.
Series [10] concerns Oocyte. The series is described as follows: Modulation of GABAA receptor alpha1(Q241L)beta2gamma2L mutant expressed in Xenopus laevis oocytes assessed as potentiation of GABA-induced chloride currents at 0.5 uM by electrophysiology assay. Format: cell-based. An outline of the steps: as §2
Series [11] is filed under the species Xenopus laevis. Briefly: Toxicity in Xenopus laevis tadpole assessed as mortality at 10 uM. Format: organism-based. The conditions noted are these: in vivo. An outline of the steps:
(§3)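 Tadpoles, 10 per group, exposed at 10 μM. Each animal was scored for swimming reflex, and for death without overnight recovery from loss of swimming reflex. Results are given as the number of animals out of 10.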

The species named for series [12] is Rattus norvegicus. The series is described as follows: Displacement of [35S]TBPS from GABAA receptor picrotoxin binding site in rat brain membranes at 10 uM. Format: cell membranes.
The test system of series [13] is Xenopus laevis. Briefly: Anesthetic effect on Xenopus laevis tadpole assessed as loss of swimming reflex at 10 uM. Format: functional, organism-based. An outline of the steps: as §3

On to `C[C@@]12CC[C@H](O)C[C@H]1C[C@@H](OCc1ccccc1)[C@@H]1[C@@H]2CC[C@@]2(C)C(=O)CC[C@@H]12`, for which the Ratio in series [1] was found to be 0.11; in series [2], 5.74; in series [4], 1.25; in [5], 25.2. For the same molecule, the EC50 in series [3] worked out at 2930 nM; in [6] it was 1210 nM. Also, the IC50 in series [7] is 168 nM. Also, in series [8], the result was inactive.

With `C[C@@]12CCC3C(CC[C@@H]4C[C@@H](O)CC[C@@]34C)C1CCC2=O` (single isomer, unassigned), the Ratio in series [1] was found to be 0.03; in series [2] it was 3.66; in [4], 1.27; in series [5], 18.9. In series [7], this molecule showed an IC50 of 311 nM.

For the molecule `C[C@@]12CC[C@H](O)C[C@H]1C[C@@H](OCc1ccccc1)[C@@H]1[C@@H]2CC[C@]2(C)[C@H]1CC[C@]21CO1`, the Ratio worked out at 0.22 in series [1], 20.3 in series [2], 3.47 in series [4] and 32.4 in [5]. The result in series [9] and in series [10] was inactive. The concentration giving a half-maximal response (EC50) in [3] turned out to be 550 nM; in [6] it was 310 nM. Also, in series [7], the IC50 worked out at 52 nM.

On to `C[C@]12CC[C@@H](O)C[C@@H]1CC[C@@H]1[C@@H]2[C@@H](OCc2ccccc2)C[C@]2(C)C(=O)CC[C@@H]12`, for which the Ratio came to 0.2 in series [1], 2.96 in series [2], 1.08 in series [4] and 24.4 in series [5]. Further, the results for the concentration giving a half-maximal response (EC50) in [3] and in series [6] were 870 nM and 200 nM, respectively. Moreover, in series [11], the Activity entry is listed as “Toxic”. Also, the 50% inhibitory concentration (IC50) in series [7] was found to be 285 nM. Also, in [8], the result was inactive.

Take `C[C@@]12CC[C@H](O)C[C@H]1CCC1C2CC[C@]2(C)C1CC[C@]21CO1` (single isomer, unassigned): the Ratio in series [1] was 0.1; in [2], 15.9; in series [4], 2.62; in [5], 26.3. This molecule also registered an IC50 in [7] of 467 nM.

Take `C[C@@]12CC[C@H](O)C[C@H]1CC[C@@H]1[C@@H]2[C@H](OCc2ccccc2)C[C@]2(C)[C@H]1CC[C@]21CO1`: the Ratio was 0.05 in [1], 1.3 in [2], 1.01 in [4] and 3.21 in series [5]. Besides, the EC50 is 2740 nM in series [3] and 2640 nM in [6]. This molecule also came in with an IC50 in [7] of 2050 nM.

With `C[C@]12CC[C@@H](O)C[C@@H]1CC[C@@H]1[C@@H]2[C@@H](OCc2ccccc2)C[C@@]2(C)[C@H]1CC[C@@]21CO1`, the Ratio in [1] turned out to be 0.42; in [2] it was 21.2; in series [4], 2.99; in [5], 31.1. The result in [9] and in series [10] was inactive. Moreover, the 50% effective concentration (EC50) came out at 270 nM in series [3] and 70 nM in series [6]. In [7], this molecule showed an IC50 of 15 nM.

On to `CC(=O)[C@H]1CC[C@H]2[C@@H]3CC[C@H]4C[C@H](O)CC[C@]4(C)[C@H]3CC[C@]12C` [BREXANOLONE], for which the Ratio turned out to be 0.37 in series [1], 3.89 in series [2], 1.26 in series [4] and 9.65 in [5]. Also, the outcome in series [9] and in [10] was inactive. In addition, the half-inhibitory concentration (IC50) in [7] came out at 74 nM.

As for `C[C@]12CC[C@@H](O)C[C@@H]1C[C@H](OCc1ccccc1)[C@@H]1[C@@H]2CC[C@]2(C)C(=O)CC[C@@H]12`, the Ratio in [1] was 0; in [2], 0.9; in series [4], 0.97; in series [5], 0.76. For the same molecule, the inhibition in [12] was found to be 35%. Besides, the half-maximal effective concentration (EC50) in [6] is more than 10000 nM. The molecule also showed an IC50 in series [7] of more than 10000 nM. Further, the outcome in [13] was inactive.

For the molecule `C[C@]12CC[C@@H](O)C[C@@H]1CC[C@@H]1[C@@H]2CC[C@]2(C)C(=O)CC[C@@H]12` [ANDROSTERONE], the Ratio worked out at 0.02 in series [1], 1.41 in series [2], 0.97 in series [4] and 5.44 in series [5]. This molecule came in with an IC50 in series [7] of 410 nM. Further, the result in series [13] was inactive.

As for `C[C@]12CC[C@@H](O)C[C@@H]1CC[C@@H]1[C@@H]2CC[C@@]2(C)[C@H]1CC[C@@]21CO1`, the Ratio in series [1] was determined as 0.22; in [2] it was 21.9; in [4], 3.11; in [5], 33.7. The same molecule returned an IC50 in [7] of 105 nM.

Consider `C[C@]12CC[C@@H](O)C[C@@H]1C[C@H](OCc1ccccc1)[C@@H]1[C@@H]2CC[C@@]2(C)[C@H]1CC[C@@]21CO1`, for which the Ratio turned out to be 0.09 in series [1], 0.88 in [2], 0.83 in series [4] and 0.77 in series [5]. Further, the EC50 amounted to 7940 nM in series [3] and 3220 nM in series [6]. For the same molecule, in [7], the concentration for half-maximal inhibition (IC50) was 6750 nM.

Take `C[C@@]12CC[C@H](O)C[C@H]1CC[C@@H]1[C@@H]2[C@H](OCc2ccccc2)C[C@@]2(C)C(=O)CC[C@@H]12`: the Ratio in [1] is 0; in series [2], 0.85; in series [4] it was 0.89; in series [5] it was 0.6. Moreover, the concentration giving a half-maximal response (EC50) in [3] worked out at 3450 nM; in series [6] it was 1960 nM. The Activity result in series [11] is given as “Toxic”. Besides, in series [7], the 50% inhibitory concentration (IC50) is more than 10000 nM.

The values are drawn from ChEMBL document CHEMBL2021778, “Neurosteroid analogues. 17. Inverted binding orientations of androsterone enantiomers at the steroid potentiation site on γ-aminobutyric acid type A receptors” (J Med Chem, 2012).
